# Source: ChEMBL document CHEMBL3860041, “Synthesis, biological evaluation and molecular modeling study of some new methoxylated 2-benzylthio-quinazoline-4(3H)-ones as nonclassical antifolates” (Bioorg Med Chem Lett, 2016)
# Tests used:
# Assay type in all cases: functional
# [1] = Growth inhibition of human Caki1 cells at 10 uM after 48 hrs by SRB assay relative to control; details: CAKI-1, 48 h, read-out: GI
# Method in brief: (§1)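 NCI 60-cell-line panel, nine tumor subpanels; compounds tested at a single dose of 10 μM in the primary screen.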
# [2] = Growth inhibition of human A549 cells at 10 uM after 48 hrs by SRB assay relative to control; details: A549, 48 h, read-out: GI; method in brief: as §1
# [3] = Growth inhibition of human colon cancer cells after 48 hrs by SRB assay; details: Cancer cell lines
# Method in brief: (§2)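 Follow-up NCI panel testing over a 5-log dose range for each cell line. GI50, TGI and LC50 were monitored, with 5-fluorouracil run as the positive control. Values are grouped by tumour subpanel.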
# [4] = Growth inhibition of human UACC62 cells at 10 uM after 48 hrs by SRB assay relative to control; details: UACC-62, 48 h, read-out: GI
# Method in brief: (§3)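 Primary screen across the full NCI 60 human tumour cell line panel, which covers nine tumour subpanels. A single dose of 10 μM was applied to each line, and growth was recorded for each cell line.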
# [5] = Growth inhibition of human renal cancer cells after 48 hrs by SRB assay; details: Cancer cell lines; method in brief: as §2
# [6] = Growth inhibition of human SK-MEL-2 cells at 10 uM after 48 hrs by SRB assay relative to control; details: SK-MEL-2, 48 h, read-out: GI; method in brief: as §3
# [7] = Growth inhibition of human melanoma cells after 48 hrs by SRB assay; details: Melanoma cell; method in brief: as §2
# [8] = Growth inhibition of human ovarian cancer cells after 48 hrs by SRB assay; details: Cancer cell lines; method in brief: as §2
# [9] = Growth inhibition of human BT549 cells at 10 uM after 48 hrs by SRB assay relative to control; details: BT-549, 48 h, read-out: GI; method in brief: as §1
# [10] = Growth inhibition of human HCT116 cells at 10 uM after 48 hrs by SRB assay relative to control; details: HCT-116, 48 h, read-out: GI; method in brief: as §1
# [11] = Growth inhibition of human HT-29 cells at 10 uM after 48 hrs by SRB assay relative to control; details: HT-29, 48 h, read-out: GI; method in brief: as §1
# [12] = Growth inhibition of human MOLT4 cells at 10 uM after 48 hrs by SRB assay relative to control; details: MOLT-4, 48 h, read-out: GI; method in brief: as §1
# [13] = Growth inhibition of human 786-0 cells at 10 uM after 48 hrs by SRB assay relative to control; details: 786-0, 48 h, read-out: GI; method in brief: as §1
# [14] = Growth inhibition of human U251 cells at 10 uM after 48 hrs by SRB assay relative to control; details: U-251, 48 h, read-out: GI; method in brief: as §3
# [15] = Growth inhibition of human RXF393 cells at 10 uM after 48 hrs by SRB assay relative to control; details: RXF 393, 48 h, read-out: GI; method in brief: as §1
# [16] = Growth inhibition of human NCI-H460 cells at 10 uM after 48 hrs by SRB assay relative to control; details: NCI-H460, 48 h, read-out: GI; method in brief: as §1
# [17] = Growth inhibition of human HL-60(TB) cells at 10 uM after 48 hrs by SRB assay relative to control; details: HL-60, 48 h, read-out: GI
# Method in brief: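 NCI disease-oriented human tumour cell line screen: primary single-dose assay at 10 μM across the full 60-cell-line panel spanning nine tumour subpanels.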
# Cancer cell lines [18] = test: Potency index, ratio of 5-fluorouracil GI50 to compound GI50 for human renal cancer cells
# Method in brief: (§4)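 GI50 for each cell line came from NCI panel testing over a 5-log dose range, with 5-fluorouracil tested alongside as the reference drug. The index relates the 5-fluorouracil GI50 to the compound GI50 within each tumour subpanel.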
# [19] = Growth inhibition of human K562 cells at 10 uM after 48 hrs by SRB assay relative to control; details: K562, 48 h, read-out: GI; method in brief: as §1
# [20] = Growth inhibition of human Hs 578T cells at 10 uM after 48 hrs by SRB assay relative to control; details: read-out: GI; method in brief: as §1
# [21] = Growth inhibition of human breast cancer cells after 48 hrs by SRB assay; details: Cancer cell lines; method in brief: as §2
# [22] = Growth inhibition of human HOP62 cells at 10 uM after 48 hrs by SRB assay relative to control; details: HOP-62, 48 h, read-out: GI; method in brief: as §1
# [23] = Growth inhibition of human MDA-MB-231 cells at 10 uM after 48 hrs by SRB assay relative to control; details: MDA-MB-231, 48 h, read-out: GI; method in brief: as §1
# [24] = Growth inhibition of human HOP92 cells at 10 uM after 48 hrs by SRB assay relative to control; details: HOP-92, 48 h, read-out: GI; method in brief: as §1
# [25] = Growth inhibition of human SN12C cells at 10 uM after 48 hrs by SRB assay relative to control; details: read-out: GI; method in brief: as §3
# [26] = Growth inhibition of human non-small cell lung cancer cells after 48 hrs by SRB assay; details: Cancer cell lines; method in brief: as §2
# [27] = Growth inhibition of human LOXIMVI cells at 10 uM after 48 hrs by SRB assay relative to control; details: LOX IMVI, read-out: GI; method in brief: as §1
# Cancer cell lines [28] = test: Potency index, ratio of 5-fluorouracil GI50 to compound GI50 for human non-small cell lung cancer cells; method in brief: as §4
# Cancer cell lines [29] = test: Potency index, ratio of 5-fluorouracil GI50 to compound GI50 for human prostate cancer cells; method in brief: as §4
# [30] = Growth inhibition of human NCI/ADR-RES cells at 10 uM after 48 hrs by SRB assay relative to control; details: read-out: GI; method in brief: as §1
# [31] = Growth inhibition of human T47D cells at 10 uM after 48 hrs by SRB assay relative to control; details: read-out: GI; method in brief: as §3
# [32] = Growth inhibition of human OVCAR5 cells at 10 uM after 48 hrs by SRB assay relative to control; details: OVCAR-5, 48 h, read-out: GI; method in brief: as §1
# [33] = Growth inhibition of human SK-MEL-28 cells at 10 uM after 48 hrs by SRB assay relative to control; details: SK-MEL-28, 48 h, read-out: GI; method in brief: as §3
# [34] = Growth inhibition of human UO31 cells at 10 uM after 48 hrs by SRB assay relative to control; details: UO-31, 48 h, read-out: GI; method in brief: as §3
# [35] = Growth inhibition of human OVCAR8 cells at 10 uM after 48 hrs by SRB assay relative to control; details: OVCAR-8, 48 h, read-out: GI; method in brief: as §1
# [36] = Growth inhibition of human NCI-H23 cells at 10 uM after 48 hrs by SRB assay relative to control; details: NCI-H23, 48 h, read-out: GI; method in brief: as §1
# [37] = Growth inhibition of human SF539 cells at 10 uM after 48 hrs by SRB assay relative to control; details: SF-539, 48 h, read-out: GI; method in brief: as §1
smiles,measurement,setting,value
COc1cc(CSc2nc3ccc(Cl)cc3c(=O)n2Cc2ccccc2)cc(OC)c1OC,inhibition of growth at 10 µM,[1],73.3%
same,inhibition of growth at 10 µM,[2],57.8%
same,GI50,[3],3.1 µM
same,LC50,[3],87.5 µM
same,TGI,[3],86.3 µM
same,inhibition of growth at 10 µM,[4],84.8%
same,GI50,[5],4.4 µM
same,LC50,[5],96.5 µM
same,TGI,[5],52.3 µM
same,inhibition of growth at 10 µM,[6],78.6%
same,GI50,[7],4.4 µM
same,LC50,[7],98.9 µM
same,TGI,[7],55.2 µM
same,GI50,[8],5.2 µM
same,LC50 (50% lethal concentration),[8],> 100 µM
same,TGI,[8],75.6 µM
same,inhibition of growth at 10 µM,[9],78.3%
same,inhibition of growth at 10 µM,[10],79.2%
same,inhibition of growth at 10 µM,[11],88.3%
same,inhibition of growth at 10 µM,[12],70.6%
same,inhibition of growth at 10 µM,[13],56.6%
same,inhibition of growth at 10 µM,[14],67.2%
same,inhibition of growth at 10 µM,[15],86.9%
same,inhibition of growth at 10 µM,[16],79.5%
same,inhibition of growth at 10 µM,[17],85.4%
same,RatioGI50,Cancer cell lines [18],2 - 10
same,inhibition of growth at 10 µM,[19],87.2%
same,inhibition of growth at 10 µM,[20],69.5%
same,GI50,[21],3.3 µM
same,LC50,[21],> 100 µM
same,TGI,[21],59.1 µM
same,inhibition of growth at 10 µM,[22],62.3%
same,inhibition of growth at 10 µM,[23],61.2%
same,inhibition of growth at 10 µM,[24],28.7%
same,inhibition of growth at 10 µM,[25],61.5%
same,GI50,[26],5.5 µM
same,LC50 (concentration killing 50% of cells),[26],97.6 µM
same,TGI,[26],66.5 µM
same,inhibition of growth at 10 µM,[27],60.7%
same,RatioGI50,Cancer cell lines [28],2 - 10
same,RatioGI50,Cancer cell lines [29],2 - 10
same,inhibition of growth at 10 µM,[30],86.1%
same,inhibition of growth at 10 µM,[31],66.1%
same,inhibition of growth at 10 µM,[32],53.3%
same,inhibition of growth at 10 µM,[33],56.3%
same,inhibition of growth at 10 µM,[34],72.9%
same,inhibition of growth at 10 µM,[35],47.1%
same,inhibition of growth at 10 µM,[36],74.9%
same,inhibition of growth at 10 µM,[37],94.2%
COc1cc2nc(SCc3cc(OC)c(OC)c(OC)c3)n(Cc3ccccc3)c(=O)c2cc1OC,inhibition of growth at 10 µM,[1],74.3%
same,inhibition of growth at 10 µM,[2],63.2%
same,GI50,[3],2.2 µM
same,LC50,[3],> 100 µM
same,TGI,[3],87.8 µM
same,inhibition of growth at 10 µM,[4],76.6%
same,GI50,[5],4.7 µM
same,LC50,[5],85.7 µM
same,TGI,[5],49.1 µM
same,GI50,[7],2.6 µM
same,LC50,[7],78.7 µM
same,TGI,[7],45.9 µM
same,GI50,[8],6.4 µM
same,LC50 (50% lethal concentration),[8],> 100 µM
same,TGI,[8],62.7 µM
same,inhibition of growth at 10 µM,[9],83.2%
same,inhibition of growth at 10 µM,[10],85.4%
same,inhibition of growth at 10 µM,[11],89.4%
same,inhibition of growth at 10 µM,[12],83.3%
same,inhibition of growth at 10 µM,[13],63.3%
same,inhibition of growth at 10 µM,[14],71%
same,inhibition of growth at 10 µM,[15],95.5%
same,inhibition of growth at 10 µM,[16],77.7%
same,inhibition of growth at 10 µM,[17],88.1%
same,RatioGI50,Cancer cell lines [18],2 - 10
same,inhibition of growth at 10 µM,[19],89.8%
same,inhibition of growth at 10 µM,[20],73.3%
same,GI50,[21],2.5 µM
same,LC50,[21],99.3 µM
same,TGI,[21],47.4 µM
same,inhibition of growth at 10 µM,[22],58.6%
same,inhibition of growth at 10 µM,[23],64%
same,inhibition of growth at 10 µM,[24],37.4%
same,inhibition of growth at 10 µM,[25],58.8%
same,GI50,[26],3.6 µM
same,LC50 (concentration killing 50% of cells),[26],94.5 µM
same,TGI,[26],63.1 µM
same,inhibition of growth at 10 µM,[27],62.3%
same,RatioGI50,Cancer cell lines [28],2 - 10
same,RatioGI50,Cancer cell lines [29],2 - 10
same,inhibition of growth at 10 µM,[31],64.1%
same,inhibition of growth at 10 µM,[32],46.3%
same,inhibition of growth at 10 µM,[33],60.8%
same,inhibition of growth at 10 µM,[34],65.3%
same,inhibition of growth at 10 µM,[35],< 10%
same,inhibition of growth at 10 µM,[36],79.6%
